# Test results published in ChEMBL document CHEMBL6083225, “Copper selective 8-aminoquinoline based tetradentate chelators as anticancer agents” (RSC Med Chem, 2024).
# The source made the active and inactive calls. No cut-off for these calls is given here.
# Tests used:
# HepG2 = assay: Cytotoxicity against human HepG2 cells assessed as cell viability incubated for 48 hrs by MTT assay; format: functional, cell-based; conditions: HepG2, 48 h
# Procedure, shortened: (§1)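 Cells seeded at 5000/well, held 24 h at 37 °C, 5% CO2, then exposed 48 h to 100, 50, 25, 12.5, 6.3 or 3.1 μM, with an untreated control. Then 0.5 mg mL⁻¹ MTT in FBS-free DMEM for 4 h at 37 °C, formazan dissolved in DMSO and read at 570 nm. IC50 is the mean ± SD of at least three independent experiments; 5-FU served as positive control.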
# A549 = assay: Cytotoxicity against human A549 cells assessed as cell viability incubated for 48 hrs by MTT assay; format: functional, cell-based; conditions: A549, 48 h; procedure, shortened: as §1
# COLO-829 = assay: Cytotoxicity against human COLO-829 cells assessed as cell viability incubated for 48 hrs by MTT assay; format: functional, cell-based; conditions: COLO-829, 48 h; procedure, shortened: as §1
# [1] = Cytotoxicity against human HaCaT cells assessed as cell viability incubated for 48 hrs by MTT assay; format: toxicity, cell-based; procedure, shortened: as §1
# HeLa [2] = assay: Cytotoxicity against human HeLa cells assessed as cell viability incubated for 48 hrs by MTT assay; format: functional, cell-based
# Procedure, shortened: (§2)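 5000 cells/well preincubated 24 h at 37 °C, 5% CO₂, then exposed to 3.1–100 μM for 48 h; untreated control, 5-FU positive control. MTT at 0.5 mg/mL in FBS-free DMEM for 4 h, formazan dissolved in DMSO, absorbance read at 570 nm. IC50 taken as half-maximal inhibitory concentration; mean ± SD of at least three independent experiments.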
# Mitochondrial membrane [3] = assay: Induction of mitochondrial membrane potential depolarization in human HeLa cells assessed as green fluorescence intensity at 3.7 uM incubated for 48 hrs by JC-1 staining based flow cytometric analysis (reference value: 3.28); format: cell membranes
# Procedure, shortened: (§3)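 HeLa cells grown in 10 cm dishes and left to attach overnight, then treated 48 h at 0, 3.7, 7.3 or 14.5 μM. Stained with JC-1 per kit instructions. Red (J-aggregate, 590 nm) and green (monomer, 527–529 nm) fluorescence read by flow cytometry. Red/green ratio expressed as % of untreated cells. At least triplicate; one-way ANOVA.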
# HeLa [4] = assay: Induction of apoptosis in human HeLa cells assessed as necrotic cells at 3.7 uM incubated for 48 hrs by Annexin V-FITC/PI staining based flow cytometry analysis (reference value: 0.12%); format: functional
# HeLa [5] = assay: Antiproliferative activity against human HeLa cells assessed as inhibition of colony formation at 12 uM incubated for 14 days by crystal violet staining based analysis; format: functional, cell-based; conditions: time 14.0 day
# Procedure, shortened: (§4)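 1000 HeLa cells per 3.5 cm dish, treated after attachment with 0, 1.5, 3, 6 or 12 μM for 14 days, medium refreshed every 2 days. Cells were fixed in 100% methanol for 30 min and stained with 0.1% crystal violet for 30 min. Colonies were imaged and counted, normalised to control wells. At least triplicate.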
# HeLa [6] = assay: Induction of apoptosis in human HeLa cells assessed as late apoptotic cells at 7.3 uM incubated for 48 hrs by Annexin V-FITC/PI staining based flow cytometry analysis (reference value: 6.10 %); format: functional
# HeLa [7] = assay: Induction of ROS production in human HeLa cells at 7.3 uM incubated for 48 hrs by H2DCFDA dye-based flow cytometry analysis; format: functional
# Procedure, shortened: (§5)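 HeLa cells exposed to 0, 3.7, 7.3 or 14.5 μM for 48 h, trypsinised, washed in PBS, then loaded with H₂DCFDA (final 10 μM) at 37 °C for 30 min in the dark. DCF fluorescence (ex 498/em 522 nm) read by flow cytometry and expressed as percent of untreated cells. At least triplicate.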
# HeLa [8] = assay: Induction of apoptosis in human HeLa cells assessed as viable cells at 7.3 uM incubated for 48 hrs by Annexin V-FITC/PI staining based flow cytometry analysis (reference value: 91.2%); format: functional; conditions: read-out: Activity
# HeLa [9] = assay: Induction of apoptosis in human HeLa cells assessed as early apoptotic cells at 14.5 uM incubated for 48 hrs by Annexin V-FITC/PI staining based flow cytometry analysis (reference value: 2.56%); format: functional
# HeLa [10] = assay: Induction of apoptosis in human HeLa cells assessed as necrotic cells incubated for 48 hrs by Annexin V-FITC/PI staining based flow cytometry analysis; format: functional, cell-based; conditions: dose 3.7-14.5 µM
# Mitochondrial membrane [11] = assay: Induction of mitochondrial membrane potential depolarization in human HeLa cells assessed as red fluorescence intensity at 7.3 uM incubated for 48 hrs by JC-1 staining based flow cytometric analysis (reference value: 95.8); format: cell membranes; procedure, shortened: as §3
# [12] = Selectivity index, ratio of IC50 for cytotoxicity against human HaCaT cells assessed as cell viability to IC50 for cytotoxicity against human HepG2 cells assessed as cell viability; format: toxicity, cell-based; conditions: HaCaT cells versus HepG2 cells
# Procedure, shortened: (§6)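 Selectivity index is IC50 in non-cancer HaCaT keratinocytes divided by IC50 in the cancer line. Both IC50 values came from MTT viability after 48 h exposure (5000 cells/well, 3.1–100 μM, absorbance at 570 nm), each a mean of at least three independent experiments.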
# HeLa [13] = assay: Induction of apoptosis in human HeLa cells assessed as early apoptotic cells at 3.7 uM incubated for 48 hrs by Annexin V-FITC/PI staining based flow cytometry analysis (reference value: 2.56%); format: functional
# HeLa [14] = assay: Induction of apoptosis in human HeLa cells assessed as viable cells at 14.5 uM incubated for 48 hrs by Annexin V-FITC/PI staining based flow cytometry analysis (reference value: 91.2%); format: functional; conditions: read-out: Activity
# Mitochondrial membrane [15] = assay: Induction of mitochondrial membrane potential depolarization in human HeLa cells assessed as decrease in red to green fluorescence intensity ratio at 3.7 to 14.5 uM incubated for 48 hrs by JC-1 staining based flow cytometric analysis; conditions: dose 3.7-14.5 µM
# Procedure, shortened: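 HeLa cells attached overnight, then treated at 0, 3.7, 7.3 or 14.5 μM for 48 h and stained with JC-1. Red (590 nm) and green (527–529 nm) fluorescence measured by flow cytometry. Red/green ratio expressed as percent of untreated cells; one-way ANOVA, at least triplicate.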
# HeLa [16] = assay: Anti-migration activity in human HeLa cells assessed as increase in wound width at 14.5 uM incubated 24 hrs by wound-healing assay (reference value: 61%); format: functional
# HeLa [17] = assay: Induction of apoptosis in human HeLa cells assessed as early apoptotic cells at 7.3 uM incubated for 48 hrs by Annexin V-FITC/PI staining based flow cytometry analysis (reference value: 2.56%); format: functional
# HeLa [18] = assay: Anti-migration activity in human HeLa cells assessed as inhibition of cell migration at 14.5 uM incubated 24 hrs by wound-healing assay; format: functional; design: scale not given: the % may be the effect or the level left
# HeLa [19] = assay: Induction of apoptosis in human HeLa cells assessed as late apoptotic cells at 14.5 uM incubated for 48 hrs by Annexin V-FITC/PI staining based flow cytometry analysis (reference value: 6.10 %); format: functional
# A-375 = assay: Cytotoxicity against human A-375 cells assessed as cell viability incubated for 48 hrs by MTT assay; format: functional, cell-based; conditions: A-375, 48 h; procedure, shortened: as §2
# HeLa [20] = assay: Induction of apoptosis in human HeLa cells assessed as late apoptotic cells at 3.7 uM incubated for 48 hrs by Annexin V-FITC/PI staining based flow cytometry analysis (reference value: 6.10 %); format: functional
# [21] = Selectivity index, ratio of IC50 for cytotoxicity against human HaCaT cells assessed as cell viability to IC50 for cytotoxicity against human HeLa cells assessed as cell viability; format: toxicity, cell-based; conditions: HaCaT cells versus HeLa cells, read-out: Ratio IC50; procedure, shortened: as §6
# Mitochondrial membrane [22] = assay: Induction of mitochondrial membrane potential depolarization in human HeLa cells assessed as green fluorescence intensity at 7.3 uM incubated for 48 hrs by JC-1 staining based flow cytometric analysis (reference value: 3.28; format: cell membranes; procedure, shortened: as §3
# HeLa [23] = assay: Induction of ROS production in human HeLa cells incubated for 48 hrs by H2DCFDA dye-based flow cytometry analysis; format: functional, cell-based; conditions: dose 3.7-14.5 µM; procedure, shortened: as §5
# Mitochondrial membrane [24] = assay: Induction of mitochondrial membrane potential depolarization in human HeLa cells assessed as green fluorescence intensity at 14.5 uM incubated for 48 hrs by JC-1 staining based flow cytometric analysis (reference value: 3.28); format: cell membranes; procedure, shortened: as §3
# HeLa [25] = assay: Induction of apoptosis in human HeLa cells assessed as necrotic cells at 7.3 uM incubated for 48 hrs by Annexin V-FITC/PI staining based flow cytometry analysis (reference value: 0.12%); format: functional
# HeLa [26] = assay: Induction of apoptosis in human HeLa cells assessed as necrotic cells at 14.5 uM incubated for 48 hrs by Annexin V-FITC/PI staining based flow cytometry analysis (reference value: 0.12%); format: functional
# HeLa [27] = assay: Induction of ROS production in human HeLa cells at 14.5 uM incubated for 48 hrs by H2DCFDA dye-based flow cytometry analysis; format: functional; procedure, shortened: as §5
# HeLa [28] = assay: Induction of ROS production in human HeLa cells at 3.7 uM incubated for 48 hrs by H2DCFDA dye-based flow cytometry analysis; format: functional; procedure, shortened: as §5
# Mitochondrial membrane [29] = assay: Induction of mitochondrial membrane potential depolarization in human HeLa cells assessed as red fluorescence intensity at 3.7 uM incubated for 48 hrs by JC-1 staining based flow cytometric analysis (reference value: 95.8); format: cell membranes; procedure, shortened: as §3
# HeLa [30] = assay: Induction of apoptosis in human HeLa cells assessed as viable cells at 3.7 uM incubated for 48 hrs by Annexin V-FITC/PI staining based flow cytometry analysis (reference value: 91.2%); format: functional; conditions: read-out: Activity
# [31] = Selectivity index, ratio of IC50 for cytotoxicity against human HaCaT cells assessed as cell viability to IC50 for cytotoxicity against human A549 cells assessed as cell viability; format: toxicity, cell-based; conditions: HaCaT cells versus A549 cells; procedure, shortened: as §6
# HeLa [32] = assay: Antiproliferative activity against human HeLa cells assessed as inhibition of colony formation at 1.5 to 12 uM incubated for 14 days by crystal violet staining based analysis; format: functional, cell-based; conditions: dose 1.5-12 µM, time 14.0 day; procedure, shortened: as §4
# Mitochondrial membrane [33] = assay: Induction of mitochondrial membrane potential depolarization in human HeLa cells assessed as red fluorescence intensity at 14.5 uM incubated for 48 hrs by JC-1 staining based flow cytometric analysis (reference value: 95.8); format: cell membranes; procedure, shortened: as §3
structure (smiles),measurement,setting,value
O=c1[nH]cc(F)c(=O)[nH]1 [FLUOROURACIL],IC50,HepG2,16.6 µM
same,IC50,A549,72.6 µM
same,IC50,COLO-829,48.7 µM
same,IC50 at 48 h,[1],30 µM
same,IC50,HeLa [2],14.5 µM
CN(C)CCNCCc1ccc2c(Cl)cc(Cl)c(N)c2n1.Cl.Cl.Cl,IC50,HepG2,16.6 µM
same,IC50,A549,16.2 µM
same,IC50,COLO-829,40.2 µM
same,Flu intensity,Mitochondrial membrane [3],5.51
same,Activity,HeLa [4],0.33%
same,Activity,HeLa [5],Active
same,Activity,HeLa [6],8.49%
same,Activity,HeLa [7],138%
same,viability at 7.3 µM,HeLa [8],85.3%
same,Activity,HeLa [9],21.6%
same,Activity,HeLa [10],Dose-dependent-effect
same,Flu intensity,Mitochondrial membrane [11],91.2
same,selectivity ratio,[12],2.5
same,IC50 at 48 h,[1],41.1 µM
same,Activity,HeLa [13],2.56%
same,viability at 14.5 µM,HeLa [14],49.3%
same,Activity,Mitochondrial membrane [15],Active
same,Activity,HeLa [16],74%
same,IC50,HeLa [2],14.5 µM
same,Activity,HeLa [2]; dose <= 100.0 µM,Dose-dependent-effect
same,Activity,HeLa [17],6.06%
same,Activity,HeLa [18],33%
same,Activity,HeLa [19],28.9%
same,IC50,A-375,38.1 µM
same,Activity,HeLa [20],6.48%
same,selectivity ratio,[21],2.8
same,Flu intensity,Mitochondrial membrane [22],8.25
same,Activity,HeLa [23],Dose-dependent-effect
same,Flu intensity,Mitochondrial membrane [24],37.3
same,Activity,HeLa [25],0.1%
same,Activity,HeLa [26],0.15%
same,Activity,HeLa [27],150%
same,Activity,HeLa [28],125%
same,Flu intensity,Mitochondrial membrane [29],93.9
same,viability at 3.7 µM,HeLa [30],90.6%
same,selectivity ratio,[31],2.5
same,Activity,HeLa [32],Active
same,Flu intensity,Mitochondrial membrane [33],61.8
